Reference: PMC3912990 (Current biology : CB, 2014)

Columns and labels:
Test in all cases: FLIPR intracellular Ca2+, agonist mode
Format in all cases: cell-based
δ-opioid receptor = δ-opioid receptor (Homo sapiens, UniProt P41143)
Method in brief: (§1)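 Human opioid receptor cDNA in pcDNA3.1(−), stably expressed in HEK293T cells grown in DMEM with 10% FBS. Test compound was dissolved in DMSO, diluted in FLIPR buffer and added automatically within 4 sec. Intracellular Ca2+ was monitored over 4 min (excitation 488 nm, emission 520 nm), and data were recorded as fluorescence (arbitrary units) versus time.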

κ-opioid receptor = κ-opioid receptor (Homo sapiens, UniProt P41145)
Sequence of κ-opioid receptor (P41145 whole entry): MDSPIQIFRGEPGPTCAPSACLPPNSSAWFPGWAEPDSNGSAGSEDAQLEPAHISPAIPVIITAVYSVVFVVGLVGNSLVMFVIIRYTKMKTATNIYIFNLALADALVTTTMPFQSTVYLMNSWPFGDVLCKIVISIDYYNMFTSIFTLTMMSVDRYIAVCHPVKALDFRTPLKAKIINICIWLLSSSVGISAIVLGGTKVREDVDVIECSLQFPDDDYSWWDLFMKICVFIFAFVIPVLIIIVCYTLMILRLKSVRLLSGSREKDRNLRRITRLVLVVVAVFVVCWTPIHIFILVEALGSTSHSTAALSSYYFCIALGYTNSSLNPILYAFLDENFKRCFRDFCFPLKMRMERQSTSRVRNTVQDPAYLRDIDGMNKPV
Method in brief: as §1

μ-opioid receptor = μ-opioid receptor (Homo sapiens, UniProt P35372); details: stable HEK293T line
Sequence of μ-opioid receptor (P35372 whole entry): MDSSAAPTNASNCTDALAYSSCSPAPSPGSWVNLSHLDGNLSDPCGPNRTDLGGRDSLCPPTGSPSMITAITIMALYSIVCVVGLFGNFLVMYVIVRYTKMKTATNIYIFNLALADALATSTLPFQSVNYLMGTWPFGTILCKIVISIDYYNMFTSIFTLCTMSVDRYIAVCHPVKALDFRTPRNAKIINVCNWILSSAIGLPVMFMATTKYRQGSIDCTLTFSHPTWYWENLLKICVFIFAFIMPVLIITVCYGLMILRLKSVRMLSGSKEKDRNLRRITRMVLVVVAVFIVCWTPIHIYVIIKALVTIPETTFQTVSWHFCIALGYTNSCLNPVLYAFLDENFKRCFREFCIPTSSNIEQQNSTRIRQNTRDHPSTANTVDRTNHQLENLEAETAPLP
Method in brief: as §1

Sequence of δ-opioid receptor (P41143 whole entry): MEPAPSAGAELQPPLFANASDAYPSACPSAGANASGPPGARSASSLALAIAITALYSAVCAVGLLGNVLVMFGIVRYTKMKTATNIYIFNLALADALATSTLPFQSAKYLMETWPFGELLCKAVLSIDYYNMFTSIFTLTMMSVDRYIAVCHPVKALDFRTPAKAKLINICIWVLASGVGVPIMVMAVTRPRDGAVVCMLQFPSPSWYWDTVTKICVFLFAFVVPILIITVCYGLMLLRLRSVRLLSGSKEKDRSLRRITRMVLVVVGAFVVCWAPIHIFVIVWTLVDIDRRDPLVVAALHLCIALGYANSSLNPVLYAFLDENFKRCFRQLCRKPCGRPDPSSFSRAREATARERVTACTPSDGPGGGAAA

For `COc1cc2c(cc1O)CC[n+]1cc3c(OC)c(OC)ccc3c(C)c1-2` [DHCB], the EC50 (δ-opioid receptor) was > 500 µM, the EC50 (κ-opioid receptor) was > 500 µM and the “Opioid Agonist (EC50, μM) / μ” value (μ-opioid receptor) was 100 (74~136) μM.
